Values after ≈ are worked out from the molar mass of the structure shown.
Columns and labels:
Plasmodium falciparum = experiment: Antimalarial activity against chloroquine-sensitive Plasmodium falciparum 3D7; type: functional, organism-based
Outline: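 Chloroquine-sensitive P. falciparum 3D7 grown in vitro with ciprofloxacin as the reference standard; IC50 reported as mass concentration ± SE.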

HEK293 [1] = experiment: Cytotoxicity against human HEK293 cells 1 to 100 uM after 24 to 72 hrs by MTT assay; type: cell-based
Outline: (§1)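 HEK-293 monolayers were kept in DMEM at 37 °C under 5% CO2 and seeded at about 4000 cells/well for 24 h. Medium was then replaced with fresh medium holding compound at 1, 10, 20, 30, 50 and 100 concentration units, and cells were incubated 24, 48 and 72 h. Viability was read by MTT and IC50 calculated.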

HEK293 [2] = experiment: Cytotoxicity against human HEK293 cells after 24 to 72 hrs by MTT assay; type: cell-based; outline: as §1

Work on `CCOC(=O)c1cn(CC)c2cc(Cl)c(F)cc2c1=O` yielded an IC50 (Plasmodium falciparum) of 15.2 µg/mL (≈ 51.1 µM).

`CCOC(=O)c1cn(Cc2cn(CCO)nn2)c2cc(Cl)c(F)cc2c1=O` was tested, and the IC50 (Plasmodium falciparum) was 14.3 µg/mL (≈ 36.3 µM).

For `CCOC(=O)c1cn(Cc2cn(-c3ccc(Cl)cc3)nn2)c2cc(Cl)c(F)cc2c1=O`, the IC50 (Plasmodium falciparum) was 13 µg/mL (≈ 28.2 µM).

In the case of `CCOC(=O)c1cn(CC#N)c2cc(Cl)c(F)cc2c1=O`, the IC50 (Plasmodium falciparum) is reported as 2.56 µg/mL (≈ 8.29 µM).

With `O=C(O)c1c[nH]c2cc(Cl)c(F)cc2c1=O` the IC50 (Plasmodium falciparum) was 4.32 µg/mL (≈ 17.9 µM) and the Activity (HEK293 [1]) was “Non-toxic”.

Work on `CCOC(=O)c1cn(Cc2cn(-c3ccc(F)cc3)nn2)c2cc(Cl)c(F)cc2c1=O` yielded an IC50 (HEK293 [2]) of 63.8 µM and an IC50 (Plasmodium falciparum) of 4.3 µg/mL (≈ 9.67 µM).

In the case of `CCCCn1cc(C(=O)OCC)c(=O)c2cc(F)c(Cl)cc21`, the IC50 (Plasmodium falciparum) is reported as 6.96 µg/mL (≈ 21.4 µM).

For `O=C(O)c1cn(C2CC2)c2cc(N3CCNCC3)c(F)cc2c1=O` [CIPROFLOXACIN], the IC50 (Plasmodium falciparum) was 8.82 µg/mL (≈ 26.6 µM).

`CCCn1cc(C(=O)OCC)c(=O)c2cc(F)c(Cl)cc21` was tested, and the IC50 (Plasmodium falciparum) was 4.86 µg/mL (≈ 15.6 µM).

In the case of `CCOC(=O)c1cn(C(C)C)c2cc(Cl)c(F)cc2c1=O`, the IC50 (Plasmodium falciparum) is reported as 6.97 µg/mL (≈ 22.3 µM).

`CCOC(=O)c1cn(CCO)c2cc(Cl)c(F)cc2c1=O` gave an IC50 (Plasmodium falciparum) of 4.26 µg/mL (≈ 13.6 µM).

`CCOC(=O)c1cn(C)c2cc(Cl)c(F)cc2c1=O` showed an IC50 (Plasmodium falciparum) of 11.8 µg/mL (≈ 41.7 µM).

Work on `CCOC(=O)c1cn(Cc2ccccc2)c2cc(Cl)c(F)cc2c1=O` yielded an IC50 (Plasmodium falciparum) of 6.83 µg/mL (≈ 19 µM).

With `CCOC(=O)c1cn(Cc2cn(-c3ccnc4cc(Cl)ccc34)nn2)c2cc(Cl)c(F)cc2c1=O` the IC50 (Plasmodium falciparum) was 4.06 µg/mL (≈ 7.92 µM) and the Activity (HEK293 [1]) was “Non-toxic”.

For `CCOC(=O)c1cn(Cc2cn(Cc3ccccc3)nn2)c2cc(Cl)c(F)cc2c1=O`, the IC50 (Plasmodium falciparum) was 12.2 µg/mL (≈ 27.7 µM).

With `CCCn1cc(Cn2cc(C(=O)OCC)c(=O)c3cc(F)c(Cl)cc32)nn1` the IC50 (Plasmodium falciparum) was 5.4 µg/mL (≈ 13.7 µM).

`C#CCn1cc(C(=O)OCC)c(=O)c2cc(F)c(Cl)cc21` gave an IC50 (Plasmodium falciparum) of 3.46 µg/mL (≈ 11.2 µM).

`CCOC(=O)c1cn(Cc2c[nH]nn2)c2cc(Cl)c(F)cc2c1=O` was tested, and the IC50 (Plasmodium falciparum) was 1.33 µg/mL (≈ 3.79 µM) and the Activity (HEK293 [1]) was “Toxic”.

`CCOC(=O)c1cn(Cc2cn(-c3cccc(Cl)c3)nn2)c2cc(Cl)c(F)cc2c1=O` showed an IC50 (Plasmodium falciparum) of 2.73 µg/mL (≈ 5.92 µM).

`CCOC(=O)c1cn(Cc2cn(-c3ccc(F)c(Cl)c3)nn2)c2cc(Cl)c(F)cc2c1=O` showed an IC50 (HEK293 [2]) of 41.9 µM and an IC50 (Plasmodium falciparum) of 3.4 µg/mL (≈ 7.09 µM).

`CCOC(=O)c1c[nH]c2cc(Cl)c(F)cc2c1=O` gave an IC50 (Plasmodium falciparum) of 5.81 µg/mL (≈ 21.5 µM).

Compound `CCOC(=O)c1cn(Cc2cn(CC(=O)OC)nn2)c2cc(Cl)c(F)cc2c1=O` has an IC50 (Plasmodium falciparum) of 5.26 µg/mL (≈ 12.4 µM).

Reference: ChEMBL document CHEMBL1955758, “Synthesis and in vitro antiplasmodial activities of fluoroquinolone analogs” (Eur J Med Chem, 2012)
